Compound activity deposited in PubChem BioAssay by several laboratories.
ADAM17 inh: inhibits human ADAM17; P78536; recombinant ADAM17, EDANS/DABCYL FRET peptide cleavage; inhibition, % at 6.95 µM; 370,000 tested, 0.83% active; AID 720648;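 active means inhibition above the mean of compounds lying between control limits plus 3 SD, set per campaign, cut at about 8.5% in these data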;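 further: 0% = DMSO-only wells as the low control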
Target sequence (P78536 215-824 limits assumed): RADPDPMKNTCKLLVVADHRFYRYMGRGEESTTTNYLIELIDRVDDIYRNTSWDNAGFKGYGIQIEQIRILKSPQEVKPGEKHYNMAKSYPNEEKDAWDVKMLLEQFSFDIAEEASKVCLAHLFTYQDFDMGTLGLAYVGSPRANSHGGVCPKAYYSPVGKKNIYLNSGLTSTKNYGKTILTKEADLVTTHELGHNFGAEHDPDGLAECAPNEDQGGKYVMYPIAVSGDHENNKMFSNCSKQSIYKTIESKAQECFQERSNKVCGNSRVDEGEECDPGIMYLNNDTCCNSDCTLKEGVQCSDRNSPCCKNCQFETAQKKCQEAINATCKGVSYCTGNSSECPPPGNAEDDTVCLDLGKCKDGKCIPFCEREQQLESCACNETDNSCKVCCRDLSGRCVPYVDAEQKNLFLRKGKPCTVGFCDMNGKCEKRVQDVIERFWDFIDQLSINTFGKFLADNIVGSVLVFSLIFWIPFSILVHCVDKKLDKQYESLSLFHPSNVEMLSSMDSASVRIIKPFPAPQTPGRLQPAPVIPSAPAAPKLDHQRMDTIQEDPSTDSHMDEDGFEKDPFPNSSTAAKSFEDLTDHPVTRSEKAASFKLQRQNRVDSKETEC
MPTP inh: blocks calcium-induced mitochondrial swelling; isolated mouse mitochondria, Ca2+ swelling absorbance, 30 min; inhibition, % at 10 µM; 360,000 tested, 1.4% active; AID 602449;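 active means inhibition of 50% or more, scaled per plate between neutral and stimulator controls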;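 further: 0% = DMSO wells given calcium and 100% = 1 mM EGTA wells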
NR3A LBD binder: modulates the human NR3A ligand-binding domain | NR3A LBD differential scanning fluorimetry, Tm shift; 0% = protein alone, 100% = glycine-bound protein | Tm shift relative to glycine control, % at 25 µM | 340,000 tested, 2.5% active;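 active means melting temperature shift of at least 10% of the positive control shift, at one fixed dose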
ADAM10 inh: inhibitors of human ADAM10; O14672; inhibition, % at 7 µM; 370,000 tested, 0.62% active; recombinant ADAM10, EDANS/DABCYL FRET peptide cleavage, 3 h;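 active means inhibition above a per-campaign cutoff equal to the mean of compounds falling between control-based bounds plus 3 SD, cut at about 20% in these data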;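 further: 0% = DMSO wells while the 100% control is not disclosed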
MT1-MMP act inh: inhibitors of human MT1-MMP activation; GFP/RFP ratio change, % at 20 µM; HT1080 RFP-PRO-GFP cells, GFP/RFP ratio fluorescence, overnight; percent of plate control window, DMSO zero; 360,000 tested, 0.061% active; AID 651647;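 active means GFP/RFP ratio change of at least 30% with cell ATP level not reduced by more than half and red fluorescence within 50% of control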
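Assay system: HT1080 RFP-PRO-GFP cells. Benchmarks: DMSO vehicle wells and RFP-L50D-GFP reporter cell wells. Times: overnight cell settling, then overnight compound exposure, 37 °C, 5% CO2. Compound: 20 µM single dose, 1% DMSO. Read-out basis: GFP/RFP fluorescence ratio.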
SKN-1 block: C. elegans SKN-1 inhibition; C. elegans VP596 Pgst-4::GFP/RFP ratio, acrylamide-induced, 24 h; AID 624304; 360,000 tested, 0.49% active; inhibition, % at 21.8 µM;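 active means interference check ratio from 0.5 to 1.5 plus GFP to RFP signal ratio inhibition reaching or exceeding a fixed threshold, cut at about 30% in these data, passing the limit was not always enough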
Active calls of the source: *; . = not tested or not shown; ! = repeats disagree. Most compounds without a hit are left out; they make up all but 4.7% or so of the library.

SMILES	ADAM17 inh	MPTP inh	NR3A LBD binder	ADAM10 inh	MT1-MMP act inh	SKN-1 block
O=C1CCC(C(=O)Nc2cccc(S(=O)(=O)Nc3ccccc3F)c2)=NN1	-0.6	-1.1	12.6*	-3.3	0.1	-14.2
CC(C)c1ccc(NS(=O)(=O)c2ccc3[nH]cc(C(=O)N4CCC(C(N)=O)CC4)c(=O)c3c2)cc1	-5.0	-0.4	0.8	-10.8	-1.1	-2.1
Cc1ccc(N2C(=O)C3C4C=CC(CNC(=S)Nc5cccc(Cl)c5)(O4)C3C2=O)cc1 (centres undefined)	2.0	4.3	20.3*	3.9	8.6	0.2
CCc1nc2ccc(C(=O)N3CCN(c4ccccc4)CC3)cn2c1N(C)CCC(C)C	-11.3	-2.6	.	-49.5	-7.1	8.5
CC1CC(C)CN(C(=O)CNC(=O)c2ccc3ccccc3c2)C1 (centres undefined)	0.9	-0.1	91.7*	-3.0	-4.2	12.8
Fc1ccc(-n2nnc(-c3nccs3)n2)cc1	-1.4	-2.0	3.1	5.2	4.3	71.4*
C#CCOCCOCCOCCNc1nc(N2CCN(C(=O)[C@H](CCC(=O)O)n3cc(CN)nn3)CC2)nc(N2CCN(C(=O)[C@H](CCC(=O)O)n3cc([C@@H](N)[C@H](C)CC)nn3)CC2)n1	4.0	0.0	-2.8	-3.0	0.5	15.4
c1ccc2c(-c3nn[nH]n3)cccc2c1	-1.6	-1.5	11.6*	-0.1	-1.5	1.4
COc1ccc(OCC(=O)Nc2nc3ccc(NC(C)=O)cc3s2)cc1	-1.3	-1.5	14.1*	0.1	1.4	-0.8
CC(C)C[C@@H](CN1CCCC1CN1C(=S)NC[C@@H]1Cc1ccc(O)cc1)N1C[C@H](Cc2ccc(O)cc2)N(CC2CCCCCC2)C1=S (some centres undefined)	1.5	4.3	35.8*	4.1	-9.0	13.0
COc1ccc(/C=C/c2nc(N)nc(-c3ccccc3O)n2)cc1OC	-4.8	-0.8	28.1*	-10.9	-4.6	8.6
O=C(O)c1ccc(N=Cc2c(O)ccc3ccccc23)cc1	-5.8	-0.4	0.3	0.6	0.3	2.9
Cc1cccc(OCC(=O)N/N=C/c2cn[nH]c2-c2ccc(Cl)c(Cl)c2)c1	3.1	2.5	27.2*	6.2	-0.8	27.9
Brc1cccc(OCCCN2CCCCCC2)c1	1.6	0.9	-17.1	-3.6	1.5	4.1
COc1ccc(Nc2cc(C)c3cc([N+](=O)[O-])ccc3n2)cc1	5.0	4.5	27.9*	16.2	-4.5	10.2
CCCCn1c(N)c(N(C)C(=O)C2CCCC2)c(=O)[nH]c1=O	-4.8	-0.7	14.7*	-10.5	-1.4	4.3
CCOC(=O)C1CCN(C(=O)CCNC(=O)Cn2cnc3ccccc3c2=O)CC1	-0.5	-2.1	-0.2	2.8	-2.6	-4.7
CCOc1ccc(S(=O)(=O)Nc2ccc(C(=O)N/N=C(\C)c3ccc(-n4ccnc4)cc3)cc2)cc1	9.0*	3.6	-9.2	11.4	-4.2	-3.3
c1ccc(-c2csc(Nc3ccccn3)n2)cc1	1.4	2.1	-4.1	3.6	0.7	66.9*
N#Cc1ccc(CN2CCN(C(=O)c3cc(C4CC4)nn3-c3ccccc3)CC2)cc1	-4.5	-1.1	-0.3	-2.8	2.9	38.0*
Brc1ccc(/C=N/Nc2nc3ccccc3o2)cc1	-0.3	-0.4	28.4*	13.4	4.4	7.2
O=[N+]([O-])c1ccc(C(O)CN2CCN(C/C=C/c3ccccc3)CC2)cc1 (centres undefined)	0.0	-0.4	.	2.6	2.6	3.3
COC(C(=O)N/N=C(\C)CC(=O)Nc1ccc(N(C)C)cc1)c1ccccc1 (centres undefined)	-3.5	0.3	-0.2	-6.4	3.9	6.9
Fc1ccc(-c2nc(-c3cccs3)no2)cc1	-4.7	1.7	-1.2	-4.2	1.9	50.8*
CCOc1ccc(C(=O)NNC(=O)CN2C(=O)C3CC=CCC3C2=O)cc1OC (centres undefined)	-2.0	-2.7	0.2	-10.1	-1.4	8.4
SMILES	ADAM17 inh	MPTP inh	NR3A LBD binder	ADAM10 inh	MT1-MMP act inh	SKN-1 block
O=C(Nc1ccc(-c2nc3cc(Cl)ccc3c(=O)o2)cc1)c1ccco1	-5.7	-0.2	11.2*	-5.9	-1.4	4.8
Cc1sc(NC(=O)c2ccccc2)c(C#N)c1-c1ccccc1	-107.0	-0.8	-11.2	-162.4	-4.2	5.9
O=C(COc1ccc(Br)cc1Br)NC(=S)Nc1cccc(CO)c1	2.4	0.4	-1.0	-1.7	2.8	-2.3
NNC(=O)c1cccc(Cn2cc(Br)c([N+](=O)[O-])n2)c1	-3.9	-1.4	-0.6	0.3	5.1	-14.4
c1csc(-c2noc(COc3ccc4c(c3)CCCC4)n2)c1	0.9	-0.1	1.8	2.2	-5.3	37.8*
CC(=O)c1ccc(N2CCN(C(=O)COc3ccccc3F)CC2)c(F)c1	-1.6	0.5	10.1*	0.3	6.1	0.6
CCN(CC)CCNC(Cc1ccccc1)c1cccc(OC)c1 (centres undefined)	0.1	0.6	12.6*	1.1	1.7	-15.7
O=C(CN(C(=O)CCC(=O)Nc1nccs1)c1ccc(F)cc1)NCC1CCCO1 (centres undefined)	-3.5	-4.5	-3.8	-4.9	-2.7	11.2
COC(=O)c1ccccc1Oc1cnc2ccccc2n1	-2.9	-1.0	0.9	-1.7	1.6	-0.3
Cc1ccccc1NC(=O)CCC(=O)OCC(=O)c1cccc([N+](=O)[O-])c1	-2.9	1.2	0.7	3.1	1.3	37.2*
N#CCc1ccc(NC(=O)Nc2cccc3ccccc23)cc1	.	4.9	21.4*	.	-0.7	-1.7
CSC(=Nc1ccccc1)N=C(SCc1ccccc1)N(C)C	-4.7	23.7	11.2*	-6.1	-27.5	27.1
CN(C)c1ccc(N=Nc2nccs2)cc1	0.0	39.5	.	5.1	34.9	56.5*
O=S(=O)(N/N=C/c1ccccc1OCc1ccc(Cl)cc1)c1ccccc1	4.7	8.8	13.2*	7.0	0.0	0.7
CC(=O)c1cccc(NC(=O)NCc2ccc3c(c2)OCO3)c1	-0.8	0.0	-1.2	-5.8	-1.2	6.0
Cc1ccc2nc(/C(C#N)=C\c3cc(O)ccc3[N+](=O)[O-])[nH]c2c1	-5.4	-1.8	-9.1	-2.2	-2.3	12.9
O=C(Nc1ccc(COc2ccccc2)cc1)c1cccc([N+](=O)[O-])c1	-1.6	24.3	21.9*	-10.4	2.4	-3.6
Cc1cc(C)c(/C=N/NC(=O)c2nnn(-c3nonc3N)c2COc2ccc(F)cc2)c(C)c1	-3.7	3.3	26.3*	-7.8	6.2	-6.6
O=C(Nc1cccc(C(F)(F)F)c1)C1(c2ccccc2)CC1	-2.6	1.8	11.9*	5.1	1.1	8.1
Oc1c(C=Nc2ccc(Cl)cn2)sc2ccccc12	-4.5	2.8	11.4*	-7.5	-24.8	8.4
O=C(c1sccc1-c1ccccc1)N1CCN(S(=O)(=O)c2ccccc2)CC1	-1.3	-1.2	-0.5	-0.8	-6.1	-24.8
